Results on 38 variants are retold here after the RNAGym collection of RNA variant scans (doi:10.1126/science.aae0568).

Variants at the floor of the assay were thinned out.

First the molecules themselves.
B1: tRNA (parent)
chain: GUUCCGUUGGCGUAAUGGUAACGCGUCUCCCUCCUAAGGAGAAGACUGCGGGUUCGAGUCCCGUACGGAACG

This data set covers variants of B1. The data set can be described thus: yeast fitness relative to wild type (ratio to wild type); higher = fitter; tRNA-Arg(CCU), competitive growth, 37 C, YPD. A digest of the protocol:
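A pool of Saccharomyces cerevisiae strains, each with a tRNA-Arg(CCU) gene variant at the native genomic locus, was competed in YPD at 37°C for 24 hours across six parallel replicates. The variants had been chemically synthesised at a 3% per-site mutation rate over 69 sites, and gene amplicons before and after competition were read by 100-nucleotide paired-end sequencing. Darwinian fitness relative to wild type rested on changes in genotype frequencies. Genotypes required ≥ 100 starting reads, and estimates < 0.5 were set to 0.5.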
Regarding GUCCCGUUGGCGUAAUGGUAACGCGUCUCCCUCCUAAGGAGAAGACUGCGGGUUCGAAUCUCGUACGGAGCG [U3C G58A C61U A70G], the yeast fitness was 0.777.

With GUCCCCUUGGCGUUAUGGUAACGCAUCUCCCUCCUAAAGAGAAGACAGCGGGUUCGAGUGCCGUACGGAACG [U3C G6C A14U G25A G38A U47A C60G], the yeast fitness stood at 0.558.

On to GUCCCGUUGGCGUAAUGGUAACACGUCGCCCUCCUAAGGAGAAGACUGCGGGUUCGAGUCCCGUACGGAACG [U3C G23A U28G], for which the yeast fitness was not above 0.5.

For GUCCCGUUGGCGUAAUGGUAACGCGUCUCCCUCCUAAGGAGAAGACUGCGGGUUCAAGUACCGUACGGAACG [U3C G56A C60A], the yeast fitness worked out at 0.568.

On to GUCCCGUUGGCGUAAUGGUAACGCGUCUCCCUCCUAAGGAGAAGACUGCGGGUUCAAGUCCCGUACGGAACG [U3C G56A], for which the yeast fitness stood at 1.03.

As for GUCCCGUUGACGUAAUGGUAACGCGUCUCCCUCCUAAGGAGAAGAUAGCGGGUCCGAGUCCCGUACGGAACG [U3C G10A C46U U47A U54C], the yeast fitness is not above 0.5.

For the variant GUCCCGUUGGCGUAAUGGUAACGCGUCUCCCUCCUAAGGAGAAGACUGCGGAUUCGAGUCCCGUACGAAACG [U3C G52A G68A], the yeast fitness was not above 0.5.

For GUCCCGUUGGCGUAAUGGUAACGCGUCUCCCUCCUAAGGAGAAGACUGCGGGUUCGAAUCCCGUACGCAACG [U3C G58A G68C], the yeast fitness worked out at 0.59.

Regarding GUCCCGUUAGCGUAAUGGUAACGCGUCUCCCUCGUAAGGAGGAGACUGGGGGUUCGAGUCCUGUACGGCACG [U3C G9A C34G A42G C49G C62U A69C], the yeast fitness was not above 0.5.

On to GUCCCGUUAGCGUAAUGGUAACGCGUCUCCCUCCUAAGGAGAAGACUCCGGGUUCGAGUCCCGUACGGAACG [U3C G9A G48C], for which the yeast fitness is 0.784.

Take GUCCCGUUGACGUAAUGGUAAAGGGUCUCCCUCCUAAGGAGAAGACUGCGGGUUCGAGUCCCGUACGGAACG [U3C G10A C22A C24G]: the yeast fitness was not above 0.5.

GUCCCGUUGGCGUAAUGCUAACGCGUCUCUCUCCUUAGGAGAAGACUGCGGGUUAGAGUCCCGUACGGAACG [U3C G18C C30U A36U C55A]: the yeast fitness is not above 0.5.

As to GUCCCGUUGACGUAAUGGUAACGCGUCUCCCUCCUAAGGAGAAGACUGCGGAUCCAAAUCCCGUACGGAACG [U3C G10A G52A U54C G56A G58A], the yeast fitness was not above 0.5.

As to GUCCCGUUGGCGUAAUGGUAACGCGUCUCCCUCCUAAAGAGAAGACUACGGGUUCGAGUCCCGUACGGAACG [U3C G38A G48A], the yeast fitness came out at 0.595.

Turning to GUCCCGUUGGCGUAAUGAUAACGCGUCUCCGUCCUAAGGAGAAGACUGCGGGUUCGAGUCCCGUACGGAACG [U3C G18A C31G], the yeast fitness was not above 0.5.

On to GUCCCGUUGGCGUAAUGAUAACGCGUCUCCCUCCUAAGGAGAAGACUGCGGGAGCGAGUCCCGUACGGAACG [U3C G18A U53A U54G], for which the yeast fitness amounted to 0.544.

Consider GUCCCGUUGGCGUAAUAGUAACGCGUCUCCCUCCUAAGGAGAAGACUGCGGGUCCGAGUCCCGUACGGAACG [U3C G17A U54C], for which the yeast fitness is not above 0.5.

For GUCCCGUUGGCGUAAUGGUAACCCGUCUCACUCCUGACGAGAAGACUGCGGGUUCGAGUCCCGUACGGAACG [U3C G23C C30A A36G G38C], the yeast fitness is not above 0.5.

In the case of GUCCCGUUAGCGUAAUGGUAGCGCGUCUCCCUCCUAAGGGGAAGACUGCGGGUUCAAGUCCCGCACGGAACG [U3C G9A A21G A40G G56A U64C], the yeast fitness is not above 0.5.

As to GUCCCGUUGCCGUAAUGGUCACGCGUCUCCCUCCUAAGGAGAAGACUGCGGGUUCCAGUCCCGUACGGAACG [U3C G10C A20C G56C], the yeast fitness stood at 0.577.

With GUCCCGUUGGCGUAAUGGUAACGCGUCUCCCUCCUAAGGAGAAGACUGCAGGUUCGGGUCCCGUACGGAACG [U3C G50A A57G], the yeast fitness is 0.632.

With GUCCCGUUGGCACAAUGGUAACGCGUCUCCCUCCUACGGAGAAGUCUCCGGGUUCGAGUCCCGUACGGAACG [U3C G12A U13C A37C A45U G48C], the yeast fitness is not above 0.5.

As to GUCCCGUUGCCGUAAUGGUAACGCGUCUCCCUCUUAAGGAGAAGACUGCGGGUUCGAGUCCCGUACGGAACG [U3C G10C C34U], the yeast fitness was found to be 0.586.

Take GUCCCGUUGGCGUAAUGGUAACGCGUCUCCCUCCUAAGGAGAAGACUGCGCGUUCGGGUCCCGUACGGAACG [U3C G51C A57G]: the yeast fitness is not above 0.5.

Take GUCCCGUUCGUGUAAUGGCAACGCGUCUCGCUCCUAAGGAGACGACUGCGGGUUCGAGUCCCGUACGGAACG [U3C G9C C11U U19C C30G A43C]: the yeast fitness was not above 0.5.

On to GUCCCGUUGGCGUAAUGGUAACGCAUCUUCCUCCUAAGGAGAAGACUGCGGGUUCGAGUCCCGUACGGAACG [U3C G25A C29U], for which the yeast fitness is 0.681.

As to GUCCCGUUGGCGUAAUGGUAACCCGUCUCCCUCCUAAGGAGAAGACUGCGGGUUCGAGUCCCGUACGGAACG [U3C G23C], the yeast fitness is 0.695.

In the case of GUCCCGUUGGCGUAAUGGUAACGCAUCUCCCUCCUAAGGAGAAGACUGCGGGUUCGAGACCCGUACGGAACG [U3C G25A U59A], the yeast fitness was 0.642.

As for GUCCCGUUGGCGUAAUGGUAACGCGUCUCCCUCCUAACGAGAAGACUGCGGGUUCGAGUCCCGUACGGAACG [U3C G38C], the yeast fitness came out at 0.813.

Turning to GUCCCGUUGGCGUAAUGGUAACGCGUCUCCCUCCUAAAGAGAAGACUGCGGGUUCGAGUCCCGUACGGAACG [U3C G38A], the yeast fitness was 1.05.

Regarding GUCCCGUUGGCGUAAUGGUAACGCAUCUCCCUCCUAAGGAGAAGGCUGCGGGUUCGAGUCCCGUACGGAACG [U3C G25A A45G], the yeast fitness was 0.59.

In the case of GUCCCGUUGGCAUAAUGGUAACGCGUCUCCCUGCUAAGGAGCAGACUGCGGGUUCGAGUCCCGUGCGGAACG [U3C G12A C33G A42C A65G], the yeast fitness was not above 0.5.

In the case of GUCCCGUUGGCGUAAUAGUAACGCGUCUCGCUCCUAAGGAGAAGACUGCGGGUUCGAGUCGCGUACGGAACG [U3C G17A C30G C61G], the yeast fitness was not above 0.5.

GUCCCGUUGGCGUAAUGGUAACGCGUCUCCCUCCUAAGGAGAAGACUGCGGGUUCAAGUCCCGUACGGCACG [U3C G56A A69C]: the yeast fitness came out at 0.802.

Regarding GUCCCGUUGGCGUAAUGAUAACGCGUCUCCCUCCUAAGGAGAAGACUGCGGGUUCGAGUCCCGUACGGAACG [U3C G18A], the yeast fitness turned out to be 0.916.

Regarding GUCCCGUUGGCAUAAUGGUAACGCGUCUCCCUCCUAAGGAGAACACUGCGGGUUCGAGUCCCGUACGGAACG [U3C G12A G44C], the yeast fitness worked out at 0.546.

GUCCCGUUGGCGUAAUGGUAACGCGUCUCCCUCCUAAGGAGAAGACUGCGAGUUCGAGUCCCGUACGGCACG [U3C G51A A69C]: the yeast fitness worked out at 0.602.

In the case of GUCCCGUUGGCGUAAUGGUAACGCAUCUCCCUCCUAUGGAGAAGACUGCGGGUUCGAGUCCCGUACGGAACG [U3C G25A A37U], the yeast fitness is 0.574.
